The test system of test [1] is Staphylococcus aureus. As to the kind of experiment: Antibacterial activity against Staphylococcus aureus ATCC 29213 at 200 ug/disk by agar disk diffusion method. The class given is functional. As to conditions: read-out: DIZ. The gist of the method:
(§1)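 Agar disk diffusion following standard protocols; test material applied at 200 μg/disk; gentamicin at 20 μg/disk served as the standard. Organisms: S. aureus ATCC 29213, B. subtilis ATCC 6051, E. coli ATCC 25922 and C. albicans ATCC 14053. Read-out was the diameter of the inhibitory zone in mm.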

The test system of test [2] is Bacillus subtilis. Description: Antibacterial activity against Bacillus subtilis ATCC 6051 at 200 ug/disk by agar disk diffusion method. The class given is functional. As to conditions: read-out: DIZ. The gist of the method:
as §1

Test [3] has as its system Escherichia coli. Description: Antibacterial activity against Escherichia coli ATCC 25922 at 200 ug/disk by agar disk diffusion method. The class given is functional, organism-based. The gist of the method:
as §1

In test [4] the test system is Candida albicans. As to the kind of experiment: Antifungal activity against Candida albicans ATCC 14053 at 200 ug/disk by agar disk diffusion method. It counts as functional, organism-based. Summed up:
as §1

Another test deals with U2OS. Description: Cytotoxicity against human U2OS cells assessed as cell viability after 48 hrs by CellTiter-Blue assay. The class given is functional, cell-based. The gist of the method:
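Human osteosarcoma U2OS cells were seeded at 250 cells per well in 384-well format and incubated overnight. Each well received 50 nL of a 10 mM DMSO stock, in duplicate, then 48 h at 37 °C. CellTiter-Blue reagent was added, followed by a further 22 h at 37 °C. […] was read at 530/580 nm.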

Test [5] concerns Staphylococcus aureus. As to the kind of experiment: Antibacterial activity against Staphylococcus aureus ATCC 29213 by agar disk diffusion method. The class given is functional. The gist of the method:
as §1

The subject of test [6] is Bacillus subtilis. As to the kind of experiment: Antibacterial activity against Bacillus subtilis ATCC 6051 by agar disk diffusion method. It counts as functional, organism-based. Summed up:
as §1

Test [7] relates to Escherichia coli. As to the kind of experiment: Antibacterial activity against Escherichia coli ATCC 25922 by agar disk diffusion method. The class given is functional, organism-based. Summed up:
as §1

Test [8] concerns Candida albicans. Description: Antifungal activity against Candida albicans ATCC 14053 by agar disk diffusion method. The class given is functional, organism-based. Summed up:
as §1

The structures appear in SMILES notation. The source made the active and inactive calls. No cut-off for these calls is given here.

On to `C/C1=C\CC[C@](C)(O)[C@H]2C[C@@H]2C(C)(C)C[C@H]1O`, for which the zone of inhibition at 200 µg/disc with Staphylococcus aureus [1] and in the test on Bacillus subtilis [2] was 13 mm throughout. Moreover, the result in the test with Escherichia coli [3] and in the test on Candida albicans [4] was inactive. In addition, the IC50 in the test on U2OS was greater than 10 µM.

Turning to `C=C1CC/C=C(\C)[C@H](O)CC(C)(C)[C@H]2C[C@H]12`, the outcome with Staphylococcus aureus [5], with Bacillus subtilis [6], in the test on Escherichia coli [7] and with Candida albicans [8] was inactive. The IC50 in the test with U2OS is greater than 10 µM.

Take `C/C1=C\C[C@@H](O)[C@](C)(O)[C@H]2C[C@@H]2C(C)(C)C[C@H]1O`: in the test on Staphylococcus aureus [5], the “diameter of the inhibition zone (DIZ)” value came to 9 mm. The IC50 in the test on U2OS is greater than 10 µM.

For the origin of these results see ChEMBL document CHEMBL3576777, “Hypocoprins A-C: new sesquiterpenoids from the coprophilous fungus Hypocopra rostrata” (J Nat Prod, 2015).
